Compounds with a hit are over-represented: about 4.6% of the library has one in this group of screens.
STAT1 activator – STAT1 signaling activation; NIH 3T3 STAT1-luciferase reporter, IFN-gamma, luminescence; 100% = IFN-gamma alone, no compound; activation (% of control), % at 5.5 µM; actives 2.6% (n = 200,000); AID 932;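 active = activation above the screen-wide mean activation plus 3 SD, cut at about 130% in these data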;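 also: raw ratio to IFN-gamma control signal so 100% means no change and 0% no light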
Wee1 stabilizer – human Wee1 degradation inhibition, primary screen | P30291 | HeLa Luc-Wee1K328M stability, luciferase luminescence; 100% = proteasome inhibitor MG132 effect | reporter increase, % at 5 µM | actives 1.2% (n = 220,000) | AID 1321;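 active = activation above the mean of all tested compounds plus 3 SD, set per screening run, cut at about 8.8% in these data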;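 also: cells exposed to compound for 20 h before luminescence read; 0% = DMSO alone and 100% = MG132 at 30 µM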
Target sequence (P30291 whole entry K328M): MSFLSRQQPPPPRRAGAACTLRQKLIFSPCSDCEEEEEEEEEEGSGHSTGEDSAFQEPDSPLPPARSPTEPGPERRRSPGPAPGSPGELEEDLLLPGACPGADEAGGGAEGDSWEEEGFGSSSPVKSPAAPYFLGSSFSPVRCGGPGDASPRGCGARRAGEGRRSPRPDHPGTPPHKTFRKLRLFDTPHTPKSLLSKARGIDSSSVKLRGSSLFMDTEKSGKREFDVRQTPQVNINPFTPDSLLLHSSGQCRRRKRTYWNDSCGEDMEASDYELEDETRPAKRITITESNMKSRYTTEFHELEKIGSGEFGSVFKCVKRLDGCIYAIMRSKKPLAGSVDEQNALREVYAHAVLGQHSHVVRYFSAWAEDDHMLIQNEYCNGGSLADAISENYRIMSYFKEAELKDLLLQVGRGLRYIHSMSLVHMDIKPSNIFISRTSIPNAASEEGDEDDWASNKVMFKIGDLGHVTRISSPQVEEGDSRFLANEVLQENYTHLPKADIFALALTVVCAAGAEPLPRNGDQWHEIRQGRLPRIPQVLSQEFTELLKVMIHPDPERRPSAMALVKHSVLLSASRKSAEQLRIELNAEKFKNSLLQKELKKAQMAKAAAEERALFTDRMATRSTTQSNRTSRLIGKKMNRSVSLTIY
NF-kB neuron act – raises NF-kB expression in human neuronal cells. NF-kB reporter expression; active compounds read high. fold change at 12.5 µM. actives 1.6% (n = 190,000). AID 1239; in the data active = fold change above about 3.3
p97 ATPase inh – inhibitors of human p97 ATPase; AID 1481; inhibition, % at 8 µM; actives 0.42% (n = 220,000); P55072; recombinant p97 ATPase, Kinase-Glo ATP luminescence, 3 h; in the data active = inhibition above about 15%;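 also: 0% = DMSO vehicle and 100% = wells lacking enzyme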
Mdm2 ligase inh – inhibitors of human Mdm2 E3 ubiquitin ligase; actives 0.11% (n = 210,000); signal enhancement, % at 5 µM; cell-based MDM2 ubiquitination luciferase reporter, 2 h; 0 = plate control, 100 = twice control, blank-subtracted;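 active = signal enhancement of 30% or more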;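 also: luminescence tracks abundance of the self-degrading MDM2-luciferase fusion protein; higher signal means inhibition of MDM2 E3 ligase activity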
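Assay system: stable mammalian line carrying autodegrading MDM2–luciferase fusion reporter; Input: 2000 cells in each well; Compound dosing: single-point 5 µM; Schedule: 2 h compound exposure at 37 °C; Signal: SteadyLite luciferase luminescence after 15 min room-temperature reagent incubation; Evaluation: % luminescence enhancement versus blank-corrected plate control mean; Benchmarks: plate controls and plate blanks.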
APP 5'UTR act – APP 5'UTR luciferase reporter activation | SH-SY5Y APP 5'UTR luciferase reporter, luminescence; zero percent = DMSO vehicle wells | activation, % at 2 µM | actives 1% (n = 190,000) | AID 1276;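 active = activation above a set limit, based on mean plus 3 SD of controls, cut at about 140% in these data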
STAT1 activ conf – confirmation of STAT1 signaling activators; activation (% of control), % at 5.7 µM; shares compounds with STAT1 activator; actives 97% (n = 1,200); NIH 3T3 STAT1-luciferase reporter, IFN-gamma potentiation, luminescence; 100% = IFN-gamma EC80 alone, no compound;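 active = activation above a set limit carried over from the earlier primary STAT1 screen, cut at about 140% in these data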;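 also: simple ratio to median IFN-gamma plus DMSO wells so 0% means no light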
NFkB act STAT1ct – counter-screen for STAT1 activators: NF-kappaB activation; shares compounds with STAT1 activator; HEK293T NF-kB luciferase reporter, TNF-alpha stimulated, luminescence; 100% = TNF-alpha with vehicle only; activation (% of control), % at 5.7 µM; actives 43% (n = 1,200);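 active = activation above the mean of solvent-only control wells plus 3 SD, set per campaign, cut at about 130% in these data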;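 also: TNF-alpha given at a submaximal dose yielding about 80% of full reporter signal; values are well signal over median control so 100% means no change and 0% no light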
STAT3 act STAT1c – activates human STAT3, counter-screen to STAT1 activators; AID 1316; shares compounds with STAT1 activator; activation (% of control), % at 5.7 µM; U3A cells STAT3-luciferase reporter, IL-6, luminescence; cells lack STAT1; 100 = IL-6 alone, no compound effect; actives 46% (n = 1,200);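 active = activation above the solvent-only control well mean plus 3 SD, set per plate batch, cut at about 110% in these data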;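 also: 0% = no luminescence and 100% = median IL-6 plus DMSO wells; higher means more STAT3 reporter activation so hits are non-selective activators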
* hit, by the source's call.

`C/C(=N\NC(=O)c1ccccc1)c1ccc(N2CCCCC2)cc1` gave STAT1 activator 126, Wee1 stabilizer 5, NF-kB neuron act 1.2, p97 ATPase inh 5, Mdm2 ligase inh 0 and APP 5'UTR act 72.
`COc1ccc(C(=O)Nc2cc(OC)c(Cl)cc2OC)cc1` gave STAT1 activator 105, Wee1 stabilizer 2, NF-kB neuron act 1.5, p97 ATPase inh -1, Mdm2 ligase inh 1 and APP 5'UTR act 13.
Cc1cc(NC(=O)c2cc(-c3cccc(Cl)c3)on2)no1 was read as STAT1 activator 102, Wee1 stabilizer 0, NF-kB neuron act 1.2, p97 ATPase inh 3, Mdm2 ligase inh -18 and APP 5'UTR act 2.
`COc1ccc2c(c1)c(C(=O)CN1CCOCC1)c(C)n2C` gave STAT1 activator 96, Wee1 stabilizer 0, NF-kB neuron act 1.1, p97 ATPase inh -4, Mdm2 ligase inh -20 and APP 5'UTR act 9.
For Cc1csc(SCC(=O)Nc2sccc2C(N)=O)n1 the results were STAT1 activator 98, Wee1 stabilizer 2, NF-kB neuron act 1, p97 ATPase inh 8, Mdm2 ligase inh -15 and APP 5'UTR act 23.
For COc1c(C)cccc1C(=O)Nc1ccc(N2CCOCC2)c(Cl)c1 the results were STAT1 activator 152*, Wee1 stabilizer 4, NF-kB neuron act 6.1*, p97 ATPase inh -5, APP 5'UTR act 154*, STAT1 activ conf 199*, NFkB act STAT1ct 131 and STAT3 act STAT1c 105.
For COC(=O)c1c(NC(=O)c2nc3ccccc3s2)sc2c1CCN(C(C)=O)C2 the results were STAT1 activator 110, Wee1 stabilizer 4, NF-kB neuron act 0.55, p97 ATPase inh 0, Mdm2 ligase inh -22 and APP 5'UTR act 11.
For COc1ccc2nc3oc(C(=O)N4CCCCC4)cc3cc2c1 the results were STAT1 activator 179*, Wee1 stabilizer 2, NF-kB neuron act 6.4*, p97 ATPase inh -1, Mdm2 ligase inh -2, APP 5'UTR act 120, STAT1 activ conf 206*, NFkB act STAT1ct 136* and STAT3 act STAT1c 107.
`O=C(CN1CCN(C/C=C/c2ccccc2)CC1)NC(=O)NC1CCCCC1` gave STAT1 activator 99, Wee1 stabilizer -2, NF-kB neuron act 0.93, p97 ATPase inh 2, Mdm2 ligase inh -14 and APP 5'UTR act 10.
`CC(C)(C)c1ccc(NC(=O)Nc2ccc(F)cc2)cc1` gave STAT1 activator 176*, Wee1 stabilizer 9.6*, NF-kB neuron act 4.2*, p97 ATPase inh -3, Mdm2 ligase inh -18, APP 5'UTR act 162*, STAT1 activ conf 213*, NFkB act STAT1ct 138* and STAT3 act STAT1c 126*.
O=C(Nc1ccc2c(c1)CCC2)Nc1ccc2c(c1)OCO2 was read as STAT1 activator 160*, Wee1 stabilizer 0, NF-kB neuron act 2.2, p97 ATPase inh 5, Mdm2 ligase inh 13, APP 5'UTR act 81, STAT1 activ conf 167*, NFkB act STAT1ct 121 and STAT3 act STAT1c 111*.
`S=C(Nc1ccc(Cl)cc1)c1nc2ccccc2[nH]1` gave STAT1 activator 167*, Wee1 stabilizer 5, NF-kB neuron act 2.5, p97 ATPase inh 6, Mdm2 ligase inh -19, STAT1 activ conf 192*, NFkB act STAT1ct 134* and STAT3 act STAT1c 102.
